Activity calls are given as the source filed them.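 How the source made its calls: active means compound blocking phage lysis by over 30% at some tested dose and judged capsule specific; inactive means the rest.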
System: not listed separately
Test: T7 phage lysis of capsulated E. coli, dose response, selectivity assay for bacterial capsule biogenesis inhibitors, set 5 (AID 588322)
Details: E. coli EV36 T7 phage lysis, OD600 3 h; at 100 µM (top of the series)
Summary of the method: (§1)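 Assay system: E. coli EV36 (K1:K-12 hybrid); buffer or medium: LB medium; dosing: dilution series from 100 to 0.39 µM final, 1% DMSO; schedule: 1.5 h compound at 37 °C, then 3 h post-infection; detection: OD600 absorbance at 3 h post-infection; read-out basis: Capsule-loss-dependent T7 phage lysis judged from culture OD600; repeats: quadruplicate per concentration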

Compound	cell growth (A600 at 3 h p.i., % of EV36+DMSO+T7 control); lower = more lysis
COC(=O)c1sc(-c2ccccc2)cc1NC(=O)c1c(F)cccc1F	111% (inactive)
Cc1onc(-c2ccccc2)c1C(=O)Nc1cc(-c2ccccc2)sc1C(=O)O	104% (inactive)
CCOc1ccc(-c2cc(NC(=O)c3c(F)cccc3F)c(C(=O)OC)s2)cc1	114% (inactive)

System: E. coli EV36 T7 phage lysis, OD600 3 h
Test: as above
Details: not given
Summary of the method: as §1

IC50	Compound
7.11 µM (inactive)	O=C(Nc1cc(-c2ccccc2)sc1C(=O)O)c1cccs1
33.4 µM (inactive)	O=C(Nc1cc(-c2ccccc2)sc1C(=O)O)c1cccc(Cl)c1
30.1 µM (inactive)	Cc1c(C(=O)Nc2cc(-c3ccccc3)sc2C(=O)O)oc2ccccc12
29.4 µM (inactive)	O=C(Nc1cc(-c2ccccc2)sc1C(=O)O)c1cccc(F)c1
8.13 µM (inactive)	O=C(Nc1cc(-c2ccccc2)sc1C(=O)O)c1ccc(Br)o1
12.7 µM (inactive)	O=C(Nc1cc(-c2ccccc2)sc1C(=O)O)c1ccc2c(c1)OCCO2
15 µM (inactive)	O=C(Nc1cc(-c2ccccc2)sc1C(=O)O)c1ccc(Cl)s1
7.11 µM (inactive)	O=C(Nc1cc(-c2ccccc2)sc1C(=O)O)c1cc2ccccc2o1
41.7 µM (inactive)	Cc1ccc(C(=O)Nc2cc(-c3ccccc3)sc2C(=O)O)s1

More lines, now with the values behind:

Compound	IC50
CCOc1ccc(-c2cc(NC(=O)c3ccc(OC)c(OC)c3)c(C(=O)O)s2)cc1	7.72 µM (inactive)
CCOc1ccc(-c2cc(NC(=O)c3cccc(Cl)c3)c(C(=O)O)s2)cc1	4.25 µM (inactive)
O=C(O)c1sc(-c2ccccc2)cc1NC(=O)C1CCCCC1	55 µM (inactive)
O=C(O)c1sc(-c2ccccc2)cc1NC(=O)C1CCCC1	57.4 µM (inactive)
O=C(Nc1cc(-c2ccccc2)sc1C(=O)O)c1cc(Cl)c2c(c1)OCCO2	16 µM (inactive)
CCOc1ccc(-c2cc(NC(=O)c3c(F)cccc3F)c(C(=O)O)s2)cc1	0.71 µM (inactive)

From PubChem BioAssay AID588322 (Southern Research Specialized Biocontainment Screening …, 2011)
